From ChEMBL document CHEMBL1145471, “Small molecule regulators of autophagy identified by an image-based high-throughput screen” (Proc Natl Acad Sci U S A, 2007) come the findings set out here.

What all share (format): functional
Test [1] has as its system H4. Description: Induction of light chain 3-GFP level in human H4 cells at 4.9 uM after 24 hrs by high throughput fluorescence microscopy relative to control. An outline of the steps:
(§1)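 H4 cells stably expressing LC3-GFP, kept in DMEM/10% FBS at 37°C, 5% CO2, were seeded in 96-well plates and exposed to compound for 24 h. Cells were then fixed in 4% paraformaldehyde and stained with 3 μg/ml DAPI. Automated fluorescence microscopy scored the number, size and intensity of LC3-GFP spots. Values are percent of DMSO wells, in triplicate, mean ± SD. Rapamycin served as positive control.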

Test [2] concerns H4. Description: Increase in light chain 3-GFP+ autophagosome vesicle area per cell in human H4 cells at 4.9 uM after 24 hrs by high throughput fluorescence microscopy relative to control. An outline of the steps:
(§2)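 H4 cells stably expressing LC3-GFP, seeded in 96-well plates and exposed to compound for 24 h; fixed in 4% paraformaldehyde, nuclei stained with 3 μg/ml DAPI. Automated fluorescence microscopy scored number, size and intensity of LC3-GFP spots; values expressed relative to DMSO-treated wells, rapamycin positive control. Triplicate wells, mean ± SD; experiments repeated three times.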

Test [3] deals with H4. Description: Increase in light chain 3-GFP+ autophagosome vesicle intensity per cell in human H4 cells at 4.9 uM after 24 hrs by high throughput fluorescence microscopy relative to control. The method, boiled down:
as §2

The subject of test [4] is H4. Nature of the test: Increase in light chain 3-GFP+ autophagosome vesicle number per cell in human H4 cells at 4.9 uM after 24 hrs by high throughput fluorescence microscopy relative to control. The method, boiled down: as §1
The subject of test [5] is H4. Nature of the test: Increase in light chain 3-GFP+ autophagosome vesicle number per cell in human H4 cells at 5.0 uM after 24 hrs by high throughput fluorescence microscopy relative to control. An outline of the steps:
(§3)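 H4 cells stably expressing LC3-GFP were grown in DMEM with 10% FBS and 2 mM L-glutamine at 37°C, 5% CO2. They were exposed to each compound for 24 h, with DMSO as negative and rapamycin as positive control. Cells were then fixed in 4% paraformaldehyde and stained with 3 μg/ml DAPI. High-throughput fluorescence imaging scored LC3-GFP spot number, size and intensity, expressed relative to DMSO. Mean ± SD of triplicates; experiments repeated three times.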

Test [6] relates to H4. Nature of the test: Increase in light chain 3-GFP+ autophagosome vesicle area per cell in human H4 cells at 5.0 uM after 24 hrs by high throughput fluorescence microscopy relative to control. An outline of the steps:
(§4)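 H4 cells stably expressing LC3-GFP, seeded in 96-well plates and exposed to compound for 24 h; screening concentrations were 3–12 μM, with rapamycin 0.22 μM and bafilomycin A1 0.40 μM. Cells fixed in 4% paraformaldehyde and stained with 3 μg/ml DAPI. Number, size and intensity of LC3-GFP spots measured by high-throughput fluorescence microscopy and expressed as percent of DMSO-treated wells. Rapamycin was the positive control. Triplicate wells, mean ± SD; experiments repeated three times.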

Test [7] deals with H4. Description: Increase in light chain 3-GFP+ autophagosome vesicle intensity per cell in human H4 cells at 5.0 uM after 24 hrs by high throughput fluorescence microscopy relative to control. The method, boiled down:
as §3

Test [8] concerns H4. Nature of the test: Decrease in FYVE-RFP+ vesicle intensity per cell in human H4 cells after 2 hrs relative to control. Further details: concentration or dose not given beside the values. The method, boiled down:
(§5)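 H4 cells stably expressing FYVE-RFP (H4-FYVE), grown in DMEM with 10% FBS, penicillin/streptomycin and 2 mM L-glutamine at 37°C, 5% CO2, seeded in 96-well plates and exposed to compound. Fixed in 4% paraformaldehyde, nuclei stained with 3 μg/ml DAPI, FYVE-RFP+ vesicles quantified by high-throughput fluorescence microscopy against DMSO control. Triplicate wells, mean ± SD.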

Test [9] has as its system H4. Description: Decrease in FYVE-RFP+ vesicle intensity per cell in human H4 cells after 4 hrs relative to control. Further details: concentration or dose not given beside the values. An outline of the steps: as §5
Test [10] relates to H4. Description: Decrease in FYVE-RFP+ vesicle intensity per cell in human H4 cells after 8 hrs relative to control. Further details: concentration or dose not given beside the values. The method, boiled down:
as §5

Test [11] has as its system H4. Description: Increase in long-lived protein degradation in human H4 cells after 1 hr relative to control. Further details: concentration or dose not given beside the values.
Test [12] concerns H4. Nature of the test: Increase in long-lived protein degradation in human H4 cells after 2 hrs relative to control. Further details: concentration or dose not given beside the values.
Test [13] deals with H4. Nature of the test: Increase in long-lived protein degradation in human H4 cells after 4 hrs relative to control. Further details: concentration or dose not given beside the values.
The subject of test [14] is H4. Nature of the test: Increase in long-lived protein degradation in human H4 cells after 24 hrs relative to control. Also on record: concentration or dose not given beside the values.
For test [15], the system named is H4. Nature of the test: Induction of light chain 3-GFP level in human H4 cells at 5.0 uM after 24 hrs by high throughput fluorescence microscopy relative to control. The method, boiled down: as §1
For test [16], the system named is H4. Nature of the test: Increase in light chain 3-GFP+ autophagosome vesicle number per cell in human H4 cells at 6.4 uM after 24 hrs by high throughput fluorescence microscopy relative to control. The method, boiled down: as §3
Test [17] deals with H4. Description: Increase in light chain 3-GFP+ autophagosome vesicle area per cell in human H4 cells at 6.4 uM after 24 hrs by high throughput fluorescence microscopy relative to control. An outline of the steps:
as §4

Test [18] concerns H4. Nature of the test: Increase in light chain 3-GFP+ autophagosome vesicle intensity per cell in human H4 cells at 6.4 uM after 24 hrs by high throughput fluorescence microscopy relative to control. An outline of the steps:
as §3

The subject of test [19] is H4. Description: Induction of light chain 3-GFP level in human H4 cells at 6.4 uM after 24 hrs by high throughput fluorescence microscopy relative to control. The method, boiled down:
(§6)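 H4 cells stably expressing LC3-GFP, grown in DMEM with 10% FBS, penicillin/streptomycin and 2 mM L-glutamine at 37°C, 5% CO2. Cells were seeded in 96-well plates and exposed to library compounds at 3–12 μM for 24 h, then fixed in 4% paraformaldehyde and stained with 3 μg/ml DAPI. LC3-GFP spot number, size and intensity were measured by high-throughput fluorescence microscopy and expressed relative to DMSO. Triplicates, mean ± SD.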

Test [20] deals with H4. Description: Increase in light chain 3-GFP+ autophagosome vesicle number per cell in human H4 cells at 7.6 uM after 24 hrs by high throughput fluorescence microscopy relative to control. An outline of the steps:
as §3

The subject of test [21] is H4. Nature of the test: Increase in light chain 3-GFP+ autophagosome vesicle area per cell in human H4 cells at 7.6 uM after 24 hrs by high throughput fluorescence microscopy relative to control. The method, boiled down:
as §4

Test [22] concerns H4. Nature of the test: Increase in light chain 3-GFP+ autophagosome vesicle intensity per cell in human H4 cells at 7.6 uM after 24 hrs by high throughput fluorescence microscopy relative to control. An outline of the steps: as §3
Test [23] concerns H4. Nature of the test: Induction of light chain 3-GFP level in human H4 cells at 7.6 uM after 24 hrs by high throughput fluorescence microscopy relative to control. The method, boiled down:
as §6

Test [24] has as its system H4. Nature of the test: Increase in light chain 3-GFP+ autophagosome vesicle number per cell in human H4 cells at 8.5 uM after 24 hrs by high throughput fluorescence microscopy relative to control. The method, boiled down: as §6
Test [25] deals with H4. Description: Increase in light chain 3-GFP+ autophagosome vesicle area per cell in human H4 cells at 8.5 uM after 24 hrs by high throughput fluorescence microscopy relative to control. The method, boiled down:
as §4

The subject of test [26] is H4. Description: Increase in light chain 3-GFP+ autophagosome vesicle intensity per cell in human H4 cells at 8.5 uM after 24 hrs by high throughput fluorescence microscopy relative to control. The method, boiled down: as §3
Test [27] relates to H4. Description: Induction of light chain 3-GFP level in human H4 cells at 8.5 uM after 24 hrs by high throughput fluorescence microscopy relative to control. The method, boiled down:
as §6

Molecules are shown by their SMILES.

As for `C=C1[C@@H](C)[C@H]2[C@H](Cc3ccccc3)NC(=O)[C@]23[C@H](OC(C)=O)/C=C/[C@@](C)(O)C(=O)[C@@H](C)C/C=C/[C@H]3[C@@H]1O` [CYTOCHALASIN D], the Activity was found to be 71.84% in the test with H4 [1], 306.27% in the test with H4 [2], 378.77% in the test on H4 [3] and 258.44% in the test on H4 [4].
`OCCN(CCO)c1nc(N2CCCCC2)c2nc(N(CCO)CCO)nc(N3CCCCC3)c2n1` [DIPYRIDAMOLE]: the Activity in the test on H4 [5] is given as 170.2%; with H4 [6] it was 199.02%; in the test with H4 [7] it was 213.63%; in the test with H4 [8], 32.22%; with H4 [9], 30.25%; in the test with H4 [10], 32.54%. The Activity with H4 [11] is given as 82.64%; in the test on H4 [12], 79.22%; in the test on H4 [13], 81.07%; in the test with H4 [14], 79.08%; in the test on H4 [15] it was 158.96%.
As to `CNC(=O)[C@H](Cc1c[nH]c2ccccc12)NC(=O)[C@@H](CC(=O)NO)CC(C)C` [ILOMASTAT], the Activity in the test on H4 [16] worked out at 154.31%; with H4 [17], 171.42%; with H4 [18], 196.42%; with H4 [8] it was 30.69%; in the test with H4 [9], 32.3%; with H4 [10], 25.77%. Moreover, the Activity with H4 [11] stood at 129.48%; with H4 [12] it was 115.08%; with H4 [13] it was 104.88%; with H4 [14], 107.46%; in the test on H4 [19], 143.94%.
`Oc1ccc(-c2nc(-c3ccc(F)cc3)c(-c3ccncc3)[nH]2)cc1` [SB-202190]: the Activity is on record as 151.97% in the test with H4 [20], 160.87% in the test with H4 [21], 169.71% with H4 [22] and 91.14% with H4 [23].
On to `Cc1coc2c1C(=O)C(=O)c1c-2ccc2c1CCCC2(C)C` [TANSHINONE IIA], for which the Activity in the test with H4 [24] was 210.24%; in the test with H4 [25], 264.51%; with H4 [26], 273.72%; in the test on H4 [27], 79.77%.
